In ChEMBL document CHEMBL1157361, “Steady-state disposition of the nonpeptidic protease inhibitor tipranavir when coadministered with ritonavir” (Antimicrob Agents Chemother, 2007):
Blank lines part the entries; values can stand above or below the molecule they belong to.

Key:
[1] = system: Homo sapiens; assay: Tlast ( 0 to infinity) in healthy human plasma at 500 mg, po twice daily coadministered with ritonavir 200 mg, po twice daily for 21 days with additional single dose of 551 mg, po on day 7; type: ADME, organism-based; settings: in vivo, 504 h
How it was run: (§1)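 Healthy male nonsmoking volunteers (9 completed) on TPV 500 mg + RTV 200 mg orally twice daily. On day 7, after a light snack 60 min earlier, they took 500 mg [14C]TPV (90 µCi) + 200 mg RTV and fasted 4 h; unlabelled dosing then resumed to day 20. Samples were stored at about –20°C until analysis.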

[2] = system: Homo sapiens; assay: Volume of distribution ( 0 to 12 hrs) in healthy human plasma at 500 mg, po twice daily coadministered with ritonavir 200 mg, po twice daily for 21 days with additional single dose of 551 mg, po on day 7; type: ADME, organism-based; settings: in vivo; how it was run: as §1
[3] = Biodistribution in healthy human excreta assessed as Tipranavir hydroxyl metabolite H-1 level at 500 mg, po twice daily coadministered with ritonavir 200 mg, po twice daily for 21 days with additional single dose of 551 mg, po on day 7; type: ADME, organism-based; settings: in vivo, 504 h; how it was run: as §1
[4] = system: Plasma; assay: Biodistribution in healthy human plasma assessed as Tipranavir glucuronidation conjugate H-3 level at 500 mg, po twice daily coadministered with ritonavir 200 mg, po twice daily for 21 days with additional single dose of 551 mg, po on day 7 measured 3 hrs postdose; type: ADME, organism-based; settings: in vivo; how it was run: as §1
[5] = system: Homo sapiens; assay: Volume of distribution ( 0 to infinity) in healthy human blood at 500 mg, po twice daily coadministered with ritonavir 200 mg, po twice daily for 21 days with additional single dose of 551 mg, po on day 7; type: ADME, organism-based; settings: in vivo, 504 h; how it was run: as §1
[6] = Biodistribution in healthy human urine assessed as Tipranavir glucuronidation conjugate H-3 level at 500 mg, po twice daily coadministered with ritonavir 200 mg, po twice daily for 21 days with additional single dose of 551 mg, po on day 7; type: ADME, organism-based; settings: in vivo, 504 h; how it was run: as §1
[7] = Biodistribution in healthy human excreta assessed as Tipranavir oxidation metabolite H-2 level at 500 mg, po twice daily coadministered with ritonavir 200 mg, po twice daily for 21 days with additional single dose of 551 mg, po on day 7; type: ADME, organism-based; settings: in vivo, 504 h; how it was run: as §1
[8] = Biodistribution in healthy human sexcreta assessed as Tipranavir glucuronidation conjugate H-3 level at 500 mg, po twice daily coadministered with ritonavir 200 mg, po twice daily for 21 days with additional single dose of 551 mg, po on day 7; type: ADME, organism-based, Excreta; settings: in vivo, 504 h; how it was run: as §1
[9] = system: Homo sapiens; assay: Tlast ( 0 to infinity) in healthy human blood at 500 mg, po twice daily coadministered with ritonavir 200 mg, po twice daily for 21 days with additional single dose of 551 mg, po on day 7; type: ADME, organism-based; settings: in vivo, 504 h; how it was run: as §1
[10] = Biodistribution in healthy human assessed as radioactive drug dose recovery in feces at 500 mg, po twice daily coadministered with ritonavir 200 mg, po twice daily for 21 days with additional single dose of 551 mg, po on day 7; type: ADME, organism-based; settings: in vivo, 504 h; how it was run: as §1
[11] = system: Homo sapiens; assay: Biodistribution in healthy human assessed as radioactive drug dose recovery at 500 mg, po twice daily coadministered with ritonavir 200 mg, po twice daily for 21 days with additional single dose of 551 mg, po on day 7; type: ADME, organism-based; settings: in vivo, 504 h; how it was run: as §1
[12] = Biodistribution in healthy human feces assessed as Tipranavir hydroxyl metabolite H-1 level at 500 mg, po twice daily coadministered with ritonavir 200 mg, po twice daily for 21 days with additional single dose of 551 mg, po on day 7; type: ADME, organism-based; settings: in vivo, 504 h; how it was run: as §1
[13] = system: Plasma; assay: Biodistribution in healthy human plasma assessed as Tipranavir hydroxyl metabolite H-1 level at 500 mg, po twice daily coadministered with ritonavir 200 mg, po twice daily for 21 days with additional single dose of 551 mg, po on day 7 measured 3 hrs postdose; type: ADME, organism-based; settings: in vivo; how it was run: as §1
[14] = Biodistribution in healthy human assessed as radioactive drug dose recovery in urine at 500 mg, po twice daily coadministered with ritonavir 200 mg, po twice daily for 21 days with additional single dose of 551 mg, po on day 7; type: ADME, organism-based; settings: in vivo, 504 h
[15] = Biodistribution in healthy human urine assessed as Tipranavir hydroxyl metabolite H-1 level at 500 mg, po twice daily coadministered with ritonavir 200 mg, po twice daily for 21 days with additional single dose of 551 mg, po on day 7; type: ADME, organism-based; settings: in vivo, 504 h; how it was run: as §1
[16] = system: Homo sapiens; assay: Volume of distribution ( 0 to infinity) in healthy human plasma at 500 mg, po twice daily coadministered with ritonavir 200 mg, po twice daily for 21 days with additional single dose of 551 mg, po on day 7; type: ADME, organism-based; settings: in vivo, 504 h; how it was run: as §1
[17] = system: Homo sapiens; assay: Cmax ( 0 to 12 hrs) in healthy human plasma at 500 mg, po twice daily coadministered with ritonavir 200 mg, po twice daily for 21 days with additional single dose of 551 mg, po on day 7; type: ADME, organism-based; design: dose 500 mg, route oral; settings: in vivo; how it was run: as §1
[18] = Biodistribution in healthy human feces assessed as Tipranavir oxidation metabolite H-2 level at 500 mg, po twice daily coadministered with ritonavir 200 mg, po twice daily for 21 days with additional single dose of 551 mg, po on day 7; type: ADME, organism-based; settings: in vivo, 504 h; how it was run: as §1
[19] = system: Homo sapiens; assay: Volume of distribution ( 0 to 12 hrs) in healthy human blood at 500 mg, po twice daily coadministered with ritonavir 200 mg, po twice daily for 21 days with additional single dose of 551 mg, po on day 7; type: ADME, organism-based; settings: in vivo; how it was run: as §1
[20] = Biodistribution in healthy human excreta at 500 mg, po twice daily coadministered with ritonavir 200 mg, po twice daily for 21 days with additional single dose of 551 mg, po on day 7; type: ADME, organism-based; settings: in vivo, 504 h; how it was run: as §1
[21] = Biodistribution in healthy human urine at 500 mg, po twice daily coadministered with ritonavir 200 mg, po twice daily for 21 days with additional single dose of 551 mg, po on day 7; type: ADME, organism-based; settings: in vivo, 504 h; how it was run: as §1
[22] = system: Homo sapiens; assay: Volume of distribution in healthy human at 500 mg, po twice daily coadministered with ritonavir 200 mg, po twice daily for 21 days with additional single dose of 551 mg, po on day 7; type: ADME, organism-based; settings: in vivo, 504 h; how it was run: as §1
[23] = Half life in healthy human at 500 mg, po twice daily coadministered with ritonavir 200 mg, po twice daily for 21 days with additional single dose of 551 mg, po on day 7; type: ADME, organism-based; settings: in vivo; how it was run: as §1
[24] = Drug level in healthy human at 500 mg, po twice daily coadministered with ritonavir 200 mg, po twice daily for 21 days with additional single dose of 551 mg, po on day 7 measured 12 hrs postdose; type: ADME, organism-based; settings: plasma; how it was run: as §1
[25] = Clearance life in healthy human at 500 mg, po twice daily coadministered with ritonavir 200 mg, po twice daily for 21 days with additional single dose of 551 mg, po on day 7; type: ADME, organism-based; settings: in vivo; how it was run: as §1
[26] = Tmax in healthy human at 500 mg, po twice daily coadministered with ritonavir 200 mg, po twice daily for 21 days with additional single dose of 551 mg, po on day 7; type: ADME, organism-based; settings: in vivo; how it was run: as §1
[27] = system: Homo sapiens; assay: Toxicity in healthy human at 500 mg, po twice daily coadministered with ritonavir 200 mg, po twice daily for 21 days with additional single dose of 551 mg, po on day 7; type: organism-based; settings: in vivo, 504 h
[28] = AUC (0 to 12 hrs) in healthy human at 500 mg, po twice daily coadministered with ritonavir 200 mg, po twice daily for 21 days with additional single dose of 551 mg, po on day 7; type: ADME, organism-based; design: dose 500 mg, time < 12 hr, route oral; settings: plasma; how it was run: as §1
[29] = Cmax in healthy human at 500 mg, po twice daily coadministered with ritonavir 200 mg, po twice daily for 21 days with additional single dose of 551 mg, po on day 7; type: ADME, organism-based; design: dose 500 mg, route oral; settings: in vivo; how it was run: as §1

Tlast [1]: 90.67 h
Vd [2]: 8.32 L
Drug uptake [3]: 3.2 %ID
Drug uptake [4]: 0.05 µg/mL
Vd [5]: 44.23 L
Drug uptake [6]: 0.5 %ID
Drug uptake [7]: 0.4 %ID
Drug uptake [8]: 0.5 %ID
Tlast [9]: 64 h
Drug uptake [10]: 70.4%
Drug uptake [11]: 75.3%
Drug uptake [12]: 3.2 %ID
Drug uptake [13]: 0.1 µg/mL
Drug uptake [14]: 4.59%
Drug uptake [15]: < 0.1 %ID
Vd [16]: 32.47 L
Cmax [17]: 90.5 µM
Drug uptake [18]: 0.4 %ID
Vd [19]: 15.68 L
Drug uptake [20]: 53.5 %ID
Drug uptake [21]: < 0.1 %ID
SMILES: CCC[C@@]1(CCc2ccccc2)CC(O)=C([14C@H](CC)c2cccc(NS(=O)(=O)c3ccc(C(F)(F)F)cn3)c2)C(=O)O1

Vd [22]: 9.6 L
half-life [23]: 276 min
concentration at 12 h [24]: 25.9 µM
CL/F [25]: 24.5 mL/min
Tmax [26]: 2.9 h
AUC(0-t) at 12 h [28]: 657 µM·h
Cmax [29]: 99.4 µM
SMILES: CCC[C@@]1(CCc2ccccc2)CC(O)=C([C@H](CC)c2cccc(NS(=O)(=O)c3ccc(C(F)(F)F)cn3)c2)C(=O)O1 [TIPRANAVIR]
Activity [27]: Non-toxic
